The species entered for data set [1] is Homo sapiens. The experiment in a line: Inhibition of acetyl-PHF6 amide self-aggregation (unknown origin) in pH 7.4 phosphate buffer at 10 uM and 25 degreeC measured every 1 min for 120 mins under shaking condition by ThT fluorescence assay relative to control. The gist of the method:
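AcPHF6 dissolved in HFIP, dried overnight, 1 mM water stock used at once. Final 100 μM peptide, 20 μM ThT, 10 μM compound (≤0.1% DMSO) in 50 mM phosphate buffer pH 7.4, 25 °C. Ex 440/em 490 nm read each minute for 120 min, 10 s shaking (400 rpm) before each read. Inhibition from mean signal at 50–60 min; ≥3 wells; mean ± SD of three experiments; DMSO negative control.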

The species entered for data set [2] is Homo sapiens. Description: Inhibition of acetyl-PHF6 amide self-aggregation (unknown origin) in pH 7.4 phosphate buffer assessed as decrease in absorbance intensity at 10 uM and 25 degreeC measured immediately after 10 sec vibration per minute for 120 mins under shaking condition by circular dichroism spectroscopy. The gist of the method:
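Fresh samples of 100 μM AcPHF6 with 10 μM compound (≤0.1% DMSO) in 50 mM phosphate buffer pH 7.4. 10 s vibration per minute at 25 °C over 120 min. Spectra 260–200 nm, 1 mm quartz cell, 1 nm bandwidth, 50 nm/min scan. Solvent and compound contributions subtracted, converted to Δε per residue, Savitzky-Golay smoothed.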
(In general: CD spectra are sensitive to the conformation of chiral molecules.)

Data set [3] is filed under the species Homo sapiens. The experiment in a line: Inhibition of acetyl-PHF6 amide self-aggregation (unknown origin) in pH 7.4 phosphate buffer assessed as absence of fibrillar material at 20 uM and 25 degreeC measured after 10 mins by phosphotungstic acid staining based TEM analysis.
The species named for data set [4] is Homo sapiens. Description: Inhibition of acetyl-PHF6 amide self-aggregation (unknown origin) in pH 7.4 phosphate buffer assessed as appearance of dot like structure with <5 nm at 20 uM and 25 degreeC measured after 10 mins by phosphotungstic acid staining based TEM analysis.
Data set [5] addresses Microtubule-associated protein tau (Homo sapiens) (UniProt P10636). The experiment in a line: Inhibition of heparin-induced recombinant full length His-tagged 2N4R tau self-aggregation (unknown origin) expressed in Escherichia coli BL21 (DE3) at 10 uM measured after 6 mins by ThT fluorescence assay. The gist of the method: (§1)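 His-tagged full-length 2N4R tau from E. coli BL21(DE3) (pET-28a, 1 mM IPTG, 37 °C), BCA-quantified, stored −80 °C. 10 μM tau with 10 μM compound and 1 mM DTT in 1× PBS at 37 °C, aggregation started with 10 μM heparin (MW 6117), 10 μM ThT. Ex 440/em 490 nm, read every 4 min with 2 min shaking (600 rpm) before reading.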

Data set [6] has the same target. Description: Inhibition of heparin-induced recombinant full length His-tagged 2N4R tau self-aggregation (unknown origin) expressed in Escherichia coli BL21 (DE3) assessed as reduction in aggregate formation at 10 uM measured after 6 mins by ThT fluorescence assay relative to control. The gist of the method:
as §1

Another data set relates to SH-SY5Y. The experiment in a line: Cytotoxicity against human SH-SY5Y cells assessed as reduction in cell survival at 30 uM measured after 24 hrs by MTT assay. It counts as cell-based. The gist of the method: (§2)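 Cells in high-glucose DMEM with 10% FBS, 5% CO₂, 37 °C, seeded 3000–5000/well, exposed to compound 24 h. MTT (0.5 mg/mL) 4 h, formazan dissolved in DMSO, absorbance 570 nm (reference 630 nm). Viability as percent of untreated control; mean ± SD, three independent experiments.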

Another data set has as its system L02. Description: Cytotoxicity against human L02 cells assessed as effect on cell viability at <=40 uM measured after 24 hrs by MTT assay. It counts as cell-based. The conditions noted are these: l02, 24 h. The gist of the method: as §2
(In general: Tetrazolium dyes change colour on reduction, which living cells bring about.)

Data set [7] has as its system BV-2. Description: Cytotoxicity against mouse BV-2 cells at 20 uM measured after 24 hrs by MTT assay. It counts as cell-based. The conditions noted are these: bv-2, 24 h. The gist of the method: as §2
Data set [8] has as its system BV-2. Description: Antiinflammatory activity in mouse BV-2 cells assessed as inhibition of LPS-induced NO production at 10 uM pretreated with compound for 1 hr followed by LPS stimulation and measured after 18 hrs by Griess assay relative to control. The conditions noted are these: time 19 hrs. The data set is classed as functional. The gist of the method: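 BV2 microglia grown in high-glucose DMEM with 10% FBS, seeded at 3 × 10^4 cells/well, preincubated with compound 1 h, then LPS (final 1 µg/ml) for 18 h. Supernatant mixed with equal volume Griess reagent, 10 min at 25 °C, absorbance 540 nm. Inhibition = (F_L−F_C)/(F_L−F₀) × 100. Mean ± SD, three independent experiments.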
A general note: Griess reagent forms a coloured azo dye with nitrite.

Data set [9] can be described thus: Acute toxicity in Sprague-Dawley rat model of OA-induced dementia assessed as mortality at 5 to 10 mg/kg, ip administered for 7 days. The data set is classed as organism-based. The conditions noted are these: in vivo, 168 h, dose 5-10 mg/kg, time 7 day. The gist of the method:
(§3)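 Adult male SD rats (260-280 g), n = 8 per group. Compound given ip at 5 or 10 mg/kg daily for 7 days in saline with 8% DMSO and 1% Tween-80 cosolvent; controls got vehicle. Okadaic acid (300 ng in 1.5 μL saline) then injected stereotaxically into right dorsal hippocampus under isoflurane, and ip dosing continued 7 more days. Body weight recorded throughout; swimming speed recorded in Morris water maze.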

The subject of data set [10] is Rattus norvegicus. Description: Cognitive enhancing effect in Sprague-Dawley rat model of OA-induced dementia assessed as average escape latency time to hidden platform at 5 to 10 mg/kg, ip administered for 7 days by Morris water maze test (reference value: 12.5 to 37.2 sec). The data set is classed as functional. The following applies: dose 5-10 mg/kg; time 7 day. The gist of the method:
(§4)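 Male SD rats (n = 8/group), ip dosing at 5 or 10 mg/kg in saline with 8% DMSO and 1% Tween-80 for 7 days, then OA (300 ng in 1.5 μL saline) microinjected into right dorsal hippocampus. Dosing continued 7 days after OA. Morris water maze: 5 training days recording escape latency, distance and swim speed; day-6 probe trial, platform removed, 60 s search, quadrant time and crossings counted. Two-way ANOVA versus model; SEM.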

The nature of data set [11]: Toxicity in Sprague-Dawley rat model of OA-induced dementia assessed as effect on swimming speed at 5 to 10 mg/kg, ip administered for 7 days. The following applies: in vivo, 168 h, dose 5-10 mg/kg, time 7 day. The data set is classed as organism-based. The gist of the method: as §3
Data set [12] relates to Rattus norvegicus. Description: Cognitive enhancing effect in Sprague-Dawley rat model of OA-induced dementia assessed as increase in time spent in virtual platform quadrant at 10 mg/kg, ip administered for 7 days by Morris water maze test. The conditions noted are these: time 7.0 day. It counts as functional, organism-based. The gist of the method: as §4
The test system of data set [13] is Rattus norvegicus. The experiment in a line: Cognitive enhancing effect in Sprague-Dawley rat model of OA-induced dementia assessed as increase in number of platform crossing at 10 mg/kg, ip administered for 7 days by Morris water maze test. The conditions noted are these: time 7.0 day. It counts as functional, organism-based. The gist of the method: as §4
The nature of data set [14]: Acute toxicity in Sprague-Dawley rat model of OA-induced dementia assessed as effect on body weight at 5 to 10 mg/kg, ip administered for 14 days. The conditions noted are these: in vivo, 336 h.

The source made the active and inactive calls. The rule behind the calls is not given here.

Chain of Microtubule-associated protein tau (Homo sapiens) (P10636 whole entry): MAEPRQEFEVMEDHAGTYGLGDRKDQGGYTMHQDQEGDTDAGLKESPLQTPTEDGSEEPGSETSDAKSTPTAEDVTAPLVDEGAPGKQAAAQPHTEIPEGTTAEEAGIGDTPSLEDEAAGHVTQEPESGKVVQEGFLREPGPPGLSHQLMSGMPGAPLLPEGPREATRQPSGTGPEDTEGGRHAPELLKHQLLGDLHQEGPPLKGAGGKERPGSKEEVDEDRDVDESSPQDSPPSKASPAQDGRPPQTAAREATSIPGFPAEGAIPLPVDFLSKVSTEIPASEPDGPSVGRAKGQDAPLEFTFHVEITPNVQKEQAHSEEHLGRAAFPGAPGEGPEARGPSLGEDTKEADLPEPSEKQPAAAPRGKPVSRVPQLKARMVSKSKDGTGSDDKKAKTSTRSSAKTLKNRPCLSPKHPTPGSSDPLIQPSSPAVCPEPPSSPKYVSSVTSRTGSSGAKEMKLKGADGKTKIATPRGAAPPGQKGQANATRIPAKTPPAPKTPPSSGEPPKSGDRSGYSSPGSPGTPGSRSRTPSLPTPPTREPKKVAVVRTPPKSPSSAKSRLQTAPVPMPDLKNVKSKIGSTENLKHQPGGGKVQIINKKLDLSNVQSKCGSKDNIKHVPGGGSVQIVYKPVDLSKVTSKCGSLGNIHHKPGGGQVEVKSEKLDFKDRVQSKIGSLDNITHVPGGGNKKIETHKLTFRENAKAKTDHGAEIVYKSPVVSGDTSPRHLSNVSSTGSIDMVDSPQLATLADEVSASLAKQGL

`CC(=O)c1c(O)c(C)c(O)c2c1OC1=Cc3c(c(C)nn3-c3ccc(C(=O)O)cc3)C(=O)[C@@]12C`: the inhibition (as a rule, the relative decrease from the control value, in per cent) in the data set filed under Homo sapiens [1] amounted to 51.7%; in [6], 50%. Further, the inhibition result (in the data set listed under Homo sapiens [2]; in the data set filed under Homo sapiens [3]; in the data set filed under Homo sapiens [4]; in data set [5]) was “Active” in each case. In addition, the Activity entry in the data set with SH-SY5Y is listed as “Toxic”; in the data set on L02, “Non-Toxic”; with BV-2 [7], “Non-Toxic”; in data set [9], “Non-Toxic”; in [11], “Non-Toxic”; in data set [14] it was “Non-Toxic”. In the data set with BV-2 [8], the inhibition at 10 µM was determined as 41%. For the same compound, the Time in the data set with Rattus norvegicus [10] was determined as 18.5 s. In addition, the outcome with Rattus norvegicus [12] and in the data set on Rattus norvegicus [13] was Active.

The values above are taken from ChEMBL document CHEMBL4706486, “Usnic acid derivatives as tau-aggregation and neuroinflammation inhibitors” (Eur J Med Chem, 2020).
